Shown are actives, neighbours in structure and some others; about 3.3% of the full set was active somewhere.
ABCB6 inh MLPCN = ABCB6 transporter inhibitors, primary screen, K562-ABCB6 cells, flow cytometry, MLPCN library | ATP-binding cassette sub-family B member 6 (Homo sapiens), Q9NP58 | K562-ABCB6 porphyrin accumulation, 1 h; active compounds read low | fluorescence ratio to DMSO, % at 10 µM | hit rate 0.19% among 360,000;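 active means fluorescence ratio to DMSO below 75%, the collection mean minus 3 SD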;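 further: signal is porphyrin accumulated inside mitochondria; lower ratio means ABCB6 inhibition with less porphyrin fluorescence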
Target sequence (Q9NP58 whole entry, looked up): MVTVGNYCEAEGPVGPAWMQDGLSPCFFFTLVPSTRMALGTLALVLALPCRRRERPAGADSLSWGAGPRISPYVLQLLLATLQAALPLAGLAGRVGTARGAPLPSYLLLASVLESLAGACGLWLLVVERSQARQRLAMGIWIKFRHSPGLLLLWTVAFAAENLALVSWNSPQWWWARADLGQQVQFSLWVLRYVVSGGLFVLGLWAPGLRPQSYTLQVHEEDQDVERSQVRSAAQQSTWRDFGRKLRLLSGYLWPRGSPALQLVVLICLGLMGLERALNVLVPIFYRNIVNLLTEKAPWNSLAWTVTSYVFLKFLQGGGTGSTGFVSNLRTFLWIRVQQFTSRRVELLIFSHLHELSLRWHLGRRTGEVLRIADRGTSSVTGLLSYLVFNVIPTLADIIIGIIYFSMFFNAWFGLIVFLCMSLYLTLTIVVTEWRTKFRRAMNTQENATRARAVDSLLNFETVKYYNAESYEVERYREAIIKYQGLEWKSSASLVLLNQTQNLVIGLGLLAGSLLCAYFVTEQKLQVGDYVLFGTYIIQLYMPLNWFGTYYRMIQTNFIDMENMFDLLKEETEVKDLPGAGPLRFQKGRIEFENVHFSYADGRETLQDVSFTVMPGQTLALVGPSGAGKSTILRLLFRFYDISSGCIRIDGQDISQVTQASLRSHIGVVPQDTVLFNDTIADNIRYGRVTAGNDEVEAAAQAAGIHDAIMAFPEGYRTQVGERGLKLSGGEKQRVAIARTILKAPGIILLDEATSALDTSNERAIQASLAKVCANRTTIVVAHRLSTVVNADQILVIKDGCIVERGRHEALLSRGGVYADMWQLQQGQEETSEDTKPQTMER
STAT3 act = IL-6 driven STAT3 reporter potentiators, primary screen, U3A cells, luciferase, luminescence, MLSCN library | hit rate 0.91% among 190,000 | IL-6 STAT3-luciferase reporter; 100% = signal with IL-6 EC80 alone | activation (% of control), % at 5.6 µM;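 active means activation above the screen-wide mean of compound activation plus 3 SD, cut at about 130% in these data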
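Material: human STAT1-deficient U3A cells with stable STAT3-luciferase reporter / Probe or stimulus: IL-6 stimulus at 33 ng/mL final / Schedule: 1 h compound pre-exposure, 6 h IL-6 stimulation, 37 °C / Technique: luminescence / Read-out basis: percent of IL-6-only median luminescence / Control set: IL-6-only high control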
GAA850 FXN act = FXN promoter activators, primary screen, cell-based, luciferase luminescence, HEK293 lucGAA850; HEK293 lucGAA850 FXN promoter luciferase reporter, 24 h; percent of 10 µM SAHA response; activation, % at 6 µM; hit rate 0.56% among 360,000; AID 540364, 2011;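 active means activation above the average of all compounds screened plus 3 SD, cutoff fixed separately per campaign, cut at about 7.5% in these data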
AHR act = AHR activators, primary screen, cell-based, luminescence, luciferase reporter, human | activation, % at 5 µM | hit rate 2.5% among 320,000 | AID 2796, 2010 | Aryl hydrocarbon receptor (Homo sapiens), P35869 | AHR-responsive luciferase reporter cells; in the data active means activation above about 47%
Numbers stand for hits.

Screening N#CC1=C(N)NC(SCC(=O)O)=C(C#N)C12CCCC2 returned ABCB6 inh MLPCN inactive, STAT3 act inactive, GAA850 FXN act inactive and AHR act inactive.
Nc1cccc(-c2nc3cc(S(=O)(=O)c4ccc5oc(-c6cccc(N)c6)nc5c4)ccc3o2)c1 was read as ABCB6 inh MLPCN inactive, STAT3 act inactive, GAA850 FXN act inactive and AHR act inactive.
Cn1c(SCC(=O)Nc2cc(C(C)(C)C)nn2-c2ccccc2)nc2ccccc21 was read as ABCB6 inh MLPCN inactive, STAT3 act inactive, GAA850 FXN act inactive and AHR act inactive.
`CCOc1ccccc1NC(=O)c1cc(=O)[nH]c2ccc(S(=O)(=O)N3CCOCC3)cc12` gave ABCB6 inh MLPCN inactive, GAA850 FXN act inactive and AHR act 56.7.
For COc1cccc(OC)c1C(=O)Nc1ccc2c3c(cccc13)CC2 the results were ABCB6 inh MLPCN inactive, STAT3 act inactive, GAA850 FXN act inactive and AHR act inactive.
Screening O=C1c2ccccc2C(=O)N1CCCOc1ccccc1 returned ABCB6 inh MLPCN inactive, STAT3 act inactive, GAA850 FXN act inactive and AHR act 66.2.
`CNc1c(-n2cc(C(=O)OC)c(C(=O)OC)c2C(=O)OC)c(=O)n(C)c(=O)n1C` gave ABCB6 inh MLPCN inactive, GAA850 FXN act inactive and AHR act inactive.
Screening Cn1cc(C(=O)N/N=C/c2cccs2)c2ccccc21 returned ABCB6 inh MLPCN inactive, STAT3 act inactive, GAA850 FXN act inactive and AHR act 108.7.
`Clc1ncnc2c1oc1ccccc12` gave ABCB6 inh MLPCN inactive, STAT3 act 134, GAA850 FXN act inactive and AHR act inactive.
`CN(c1ccc(C(=O)NCCc2ccccc2)cc1)S(C)(=O)=O` gave ABCB6 inh MLPCN inactive, STAT3 act inactive, GAA850 FXN act inactive and AHR act inactive.
CC1Cc2c([nH]c3ccccc23)C2c3ccccc3CN12 (stereo not drawn) was read as ABCB6 inh MLPCN inactive, GAA850 FXN act inactive and AHR act 57.
`CCOC(=O)c1c(C)[nH]c2cc(Br)c(OC)cc12` gave ABCB6 inh MLPCN inactive, STAT3 act inactive, GAA850 FXN act inactive and AHR act 51.
For Fc1ccc(C2Nc3cccc4cccc(c34)N2)cc1 the results were ABCB6 inh MLPCN inactive, GAA850 FXN act inactive and AHR act 50.8.
COC(=O)[C@@]1(Cc2ccc(OC)cc2)[C@H]2c3cc(C(=O)N4CCCC4)n(C[C@H](O)CO)c3C[C@H]2CN1C(=O)c1ccccc1 was read as AHR act inactive.
For Nc1cccc2c1C(=O)N(CCOc1ccccc1F)C2=O the results were ABCB6 inh MLPCN inactive, GAA850 FXN act inactive and AHR act 77.
Screening CCCCOC(=O)Nc1nc(C)c(C(=O)OCC)s1 returned ABCB6 inh MLPCN inactive, STAT3 act inactive, GAA850 FXN act inactive and AHR act inactive.
Screening C(#Cc1ccc2c(c1)COc1c3ccccc3nn1-2)c1ccccc1 returned ABCB6 inh MLPCN inactive, GAA850 FXN act inactive and AHR act inactive.
Screening O=[N+]([O-])c1ccc(C2Nc3cccc4cccc(c34)N2)cc1 returned ABCB6 inh MLPCN inactive, STAT3 act 134.5, GAA850 FXN act inactive and AHR act inactive.
`CN(C)S(=O)(=O)Oc1ccsc1C(=O)Nc1ccc(Br)cc1` gave ABCB6 inh MLPCN inactive, STAT3 act inactive, GAA850 FXN act inactive and AHR act inactive.
Screening Cc1cc(C)n2ncc(C(=O)Nc3ccc4c(c3)OCO4)c2n1 returned ABCB6 inh MLPCN inactive, STAT3 act inactive, GAA850 FXN act inactive and AHR act 73.
For Cc1ccsc1C(=O)Nc1nc2ccccc2[nH]1 the results were ABCB6 inh MLPCN inactive, GAA850 FXN act inactive and AHR act 111.
Screening O=C(N/N=C/c1ccc2ccccc2c1)c1ccc(COc2ccc3c(c2)CCC3)o1 returned ABCB6 inh MLPCN inactive, STAT3 act inactive, GAA850 FXN act inactive and AHR act 47.
Cc1ccc2c(c1)c(C1=c3ccccc3=NC1=O)c(O)n2C was read as ABCB6 inh MLPCN inactive, GAA850 FXN act inactive and AHR act 66.0.
Screening Cc1cc(NC(=O)c2cccc(Cl)c2)n[nH]1 returned ABCB6 inh MLPCN inactive, GAA850 FXN act inactive and AHR act 70.7.
C=CCn1c(SCc2ccccc2Cl)nnc1-c1sc2nc(C)cc(C)c2c1N was read as ABCB6 inh MLPCN inactive, GAA850 FXN act inactive and AHR act 79.
`Brc1ccc(-c2nc(-c3cccnc3)no2)o1` gave ABCB6 inh MLPCN inactive, STAT3 act inactive, GAA850 FXN act inactive and AHR act 63.
Screening Cc1cccc(Nc2nc(C)nc3c2oc2ccccc23)c1 returned ABCB6 inh MLPCN inactive, GAA850 FXN act inactive and AHR act 47.9.
For O=C(CN1C(=O)CCC1=O)Nc1nc(-c2ccc(Cl)s2)cs1 the results were ABCB6 inh MLPCN inactive, STAT3 act inactive, GAA850 FXN act inactive and AHR act 78.
For Cc1c(C(=O)Nc2ccc(Cl)cc2)c2ccccn2c1C(=O)c1ccc(F)cc1 the results were ABCB6 inh MLPCN inactive, STAT3 act inactive, GAA850 FXN act inactive and AHR act inactive.
`CC(C)c1ccc(S(=O)(=O)/N=C2/C=C(Sc3ncn[nH]3)C(=O)c3ccccc32)cc1` gave ABCB6 inh MLPCN inactive, STAT3 act 152, GAA850 FXN act inactive and AHR act inactive.
Screening Cc1c(N=Nc2ccc(O)cc2)c(=O)n(-c2ccccc2)n1C returned ABCB6 inh MLPCN inactive, STAT3 act inactive, GAA850 FXN act inactive and AHR act 56.5.
COc1ccc(OC)c(/C=C2\SC(N3CCCCC3)=NC2=O)c1 was read as ABCB6 inh MLPCN inactive, GAA850 FXN act inactive and AHR act 74.
CCCCCOC(=O)Nc1nnc(CCCCC)s1 was read as ABCB6 inh MLPCN inactive, STAT3 act inactive, GAA850 FXN act inactive and AHR act inactive.
For CCOc1ccccc1N(CC(=O)Nc1ccc2c(c1)OCCO2)S(C)(=O)=O the results were ABCB6 inh MLPCN inactive, STAT3 act inactive, GAA850 FXN act inactive and AHR act inactive.
`Cc1ccc(/C=C2\SC(N3CCCCC3)=NC2=O)cc1` gave ABCB6 inh MLPCN inactive, GAA850 FXN act inactive and AHR act 71.
`CCC(C)(C)NC(=O)C(c1ccncc1)N(Cc1ccc(C)cc1)C(=O)c1csnn1` (stereo not drawn) gave ABCB6 inh MLPCN inactive, STAT3 act inactive, GAA850 FXN act inactive and AHR act inactive.
`COc1ccc(C)cc1-n1nc2ccccc2n1` gave ABCB6 inh MLPCN inactive, STAT3 act inactive, GAA850 FXN act inactive and AHR act inactive.
O=C(OCCN1C(=O)c2cccc3c(N4CCOCC4)ccc(c23)C1=O)c1cc(Cl)cc(Cl)c1 was read as STAT3 act inactive.
Screening O=C(c1ccc(F)cc1)C1CCN(C(=O)NCc2ccccc2)CC1 returned ABCB6 inh MLPCN inactive, STAT3 act inactive, GAA850 FXN act inactive and AHR act inactive.
Screening COCCNc1nc(-c2ccccc2)nc2ccccc12 returned ABCB6 inh MLPCN inactive, STAT3 act inactive, GAA850 FXN act inactive and AHR act inactive.

High-throughput results deposited in PubChem by several laboratories.
